HUVEC inhibit – inhibitors of HUVEC proliferation, primary screen, cell-based, 384-well; actives 1.1% (n = 86,000); viability, % at 10 µM (by protocol); CellTiter-Glo luminescence, 72 h; hits give low values;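 active = viability at or below 30%; inactive = viability above 30%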;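 note: 100% = median luminescence of DMSO-only cell control wells on each plate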
bCat KO growth – primary screen for growth suppressors in beta-catenin knockout HCT116 cells (colon tumor, human); viability, % at 10 µM; HCT116 beta-catenin knockout viability, CellTiter-Glo, 60 h; hits give low values; actives 1.5% (n = 140,000);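 active = viability at or under a set limit, the compound median less 4 SD, cut at about 6% in these data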;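 note: 0% = Hyamine 1622 control at 20 µM and 100% = untreated cell control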
Fibroblast inh – antiproliferative effect on LL 47 fibroblasts – human, LL 47 cells, CellTiter-Glo luminescence, primary screen; LL 47 human lung fibroblast viability, ATP luminescence; hits give low values; viability, % at 10 µM; actives 1.1% (n = 85,000);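 active = viability at or below 50% in the single dose screen; inactive = viability above 50%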;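 note: compound exposure lasted 72 h before the ATP readout; 100% = median luminescence of untreated cell-only wells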
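Times – overnight cell rest, 72 h compound treatment at 37 °C · Test system – human lung fibroblast line LL 47, low passage · Amount – 1,150 cells in each well · Controls – cell-only wells, no compound · Doses – 0.1% DMSO in all compound wells · Measured by – CellTiter-Glo luminescence · Buffer or medium – IMEM plus 15% FBS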
PTEN del growth – growth suppression of PTEN-null HCT116, primary screen, cell-based, CellTiter-Glo | HCT116 PTEN-null viability, 60 h; hits give low values | viability, % at 10 µM | actives 1.2% (n = 140,000);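 active = viability at or below a set limit, 4 SD under the median of all tested compounds, cut at about 3.7% in these data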;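 note: PTEN knockout HCT116 line with beta catenin targeted HCT116 as companion control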
H69AR growth 86K – proliferation blockers of H69AR lung cancer cells, primary screen, cell-based, human, 86K library. actives 6% (n = 85,000). viability, % at 10 µM. H69AR lung tumor viability, ATP luminescence, 72 h; hits give low values. AID 598, 2007;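 active = viability at or below 40%; inactive = viability above 40%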;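 note: multidrug resistant small cell line overexpressing MRP-1 efflux transporter; 100% = mean luminescence of untreated control wells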
Active calls of the source: *; nt = not tested or not shown. The full list was thinned out, with hits kept by preference.

SMILES	HUVEC inhibit	bCat KO growth	Fibroblast inh	PTEN del growth	H69AR growth 86K
Cc1cc(C)c2c(=O)n(CC(=O)N3CCC(N4CCCCC4)CC3)sc2n1	105	1.8*	76	1.9*	103
COC(=O)c1cc(=O)n(Cc2ccco2)c(=Nc2ccc(F)c(Cl)c2)s1	3.1*	1.6*	7.9*	5	1.5*
Cc1ccccc1-n1c(O)c(/C=N/N2CCCCC2c2cccnc2)c(=O)[nH]c1=O (stereo unspecified)	nt	81	nt	88	nt
COc1ccc(/C=C(/NC(=O)c2ccccc2)c2nc3ccccc3[nH]2)cc1OC	nt	86	nt	98	nt
COc1ccc(S(=O)(=O)N(C)C)cc1NS(=O)(=O)c1ccc(F)c(F)c1F	nt	96	nt	96	nt
O=C(N/N=C/c1ccc(-c2cccc(C(F)(F)F)c2)o1)c1ccccc1O	nt	10	nt	3.1*	nt
COc1ccccc1-n1c(N)c(C(=O)NCC2CCCO2)c2nc3ccccc3nc21 (stereo unspecified)	65	71	80	68	53
Cc1cccc(OCc2nc(-c3ccccn3)n[nH]2)c1	78	25	100	36	34*
O=C(CCCSc1nnnn1-c1ccccc1)c1ccc(F)cc1	nt	110	nt	93	nt
CCCCn1c(SCC(=O)Nc2sc3c(c2C(N)=O)CCC3)nnc1-c1ccccc1	78	nt	94	nt	25*
CCN(CC)S(=O)(=O)c1ccc(OC)c(NC(=O)C(Cc2ccccc2)N2C(=O)c3ccccc3C2=O)c1 (stereo unspecified)	nt	94	nt	89	nt
COc1ccc2nc(Nc3nc(C)c(CCC(C)C)c(=O)[nH]3)nc(C)c2c1	84	58	108	63	81
CCc1cc2cc(C)ccc2nc1SCC(=O)Nc1cc(C)on1	85	85	93	97	63
COc1ccc(Cl)cc1NC(=O)c1ccco1	80	89	94	95	83
CN(C)C(=O)CCN1CCOCC1	98	89	99	97	95
CCOC(=O)N1CCC(NC(=O)c2cc(C(=O)NC3CCCC3)ccc2CO)CC1	113	90	88	93	102
Cc1ncsc1C(=O)N1N=C2/C(=C/c3ccccc3)CCCC2C1c1ccccc1 (stereo unspecified)	nt	44	nt	39	nt
COc1ccc(CC(=O)NCc2cccs2)cc1	71	67	93	72	30*
Cc1nc(Nc2nc(CSc3nc4ccccc4[nH]3)cc(=O)[nH]2)nc2ccccc12	nt	3.6*	nt	3.7*	nt
C=CCc1cccc(/C=N/NC(=O)CNc2ccccc2)c1O	nt	3.7*	nt	3.0*	nt
Cc1c(C)[n+](=O)c(-c2cccs2)c(C)n1[O-]	102	93	95	96	104
CCn1cc(C(=O)NCc2ccco2)c(=O)c2cc(S(=O)(=O)N3CC(C)CC(C)C3)ccc21 (stereo unspecified)	22*	48	66	70	68
O=C(/C(=C/O)N=Nc1ccc(Cl)cc1)c1ccncc1	nt	0.6*	nt	0.8*	nt
O=c1oc(-c2ccccc2F)nc2c1cnn2-c1ccccc1	5.9*	82	82	97	54
c1ccc(Cn2nnc3c(N4CCOCC4)ncnc32)cc1	nt	105	nt	85	nt
SMILES	HUVEC inhibit	bCat KO growth	Fibroblast inh	PTEN del growth	H69AR growth 86K
CSc1ccc(/C=N/NC(=O)COc2ccc(Br)cc2Cl)cc1	nt	91	nt	83	nt
CCOc1ccc(CN(C)CC(=O)Nc2ccc([N+](=O)[O-])cc2Cl)cc1	nt	87	nt	78	nt
CC(=O)Oc1cc2c(cc1Cl)C1(CC(c3ccccc3Cl)O2)CC(C)(C)NC(=S)N1 (stereo unspecified)	79	2.0*	92	2.0*	32*
CCOC(=O)Cc1csc(/N=C/c2c(O)n(-c3ccccc3C(F)(F)F)c(=O)c3ccccc23)n1	nt	76	nt	62	nt
O=C(c1cn(-c2ccccc2)nc1-c1cccs1)N1CCOCC1	92	81	96	82	97
O=C(Nc1cccc2ccccc12)c1ccc([N+](=O)[O-])s1	nt	3.9*	nt	3.1*	nt
CCN(CC)S(=O)(=O)c1ccc(OC)c(NC(=O)CSc2cc(Cl)ccc2Cl)c1	nt	85	nt	88	nt
CCC1(C)OCC(Cn2c3ccccc3c3ccccc32)O1 (stereo unspecified)	65	77	86	92	25*
Cc1conc1NC(c1cccs1)c1ccc2cccnc2c1O (stereo unspecified)	24*	3.5*	3.1*	2.6*	19*
Cc1cc(C)cc(OC(=O)CS(=O)c2ccc(C(F)(F)F)cc2[N+](=O)[O-])c1 (stereo unspecified)	64*	98	84	82	15*

Assay outcomes deposited in PubChem by SRMLSC.
